By MIC is commonly meant the smallest concentration in the dilution series that meets the test's criterion for growth inhibition. A higher MIC goes with a need for much substance.

In brackets after ≈: the same amount, converted by molar mass. A value given as a limit tells only on which side of the number the result lay.

From ChEMBL document CHEMBL1681759, “Synthesis and biological evaluation of benzimidazole-5-carbohydrazide derivatives as antimalarial, cytotoxic and antitubercular agents” (Bioorg Med Chem, 2011) come the findings set out here.

The subject of this experiment is Mycobacterium tuberculosis. Briefly: Antimycobacterial activity against multidrug-resistant Mycobacterium tuberculosis clinical isolate after 5 days by tetrazolium microplate assay. The note with it: 120 h. In kind it is functional. In outline: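 Tetrazolium microplate assay run in 7H9GC broth. DMSO stocks (4 mg/mL) were diluted to final 0.4–25 µg/mL. Isoniazid (0.125–32 µg/mL) and rifampin (0.063–16 µg/mL) were positive controls; inoculum-only and DMSO controls were included. Plates were incubated 5 days at 37 °C, then an MTT-Tween 80 mix was added and incubation continued 24 h at 37 °C. Run in triplicate. MIC = lowest concentration preventing the yellow-to-purple colour change.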

The molecule `O=C(O)c1ccc2[nH]c(-c3ccc([N+](=O)[O-])o3)nc2c1` gave an MIC greater than 25 µg/mL.

The molecule `O=CNNC(=O)c1ccc2[nH]c(-c3ccc([N+](=O)[O-])o3)nc2c1` registered an MIC greater than 25 µg/mL.

For `O=C(NNC(=O)c1ccc2[nH]c(-c3ccc([N+](=O)[O-])o3)nc2c1)c1ccccc1`, the MIC stood at 6.25 µg/mL (≈ 16 µM).

For the molecule `COc1cccc(C(=O)NNC(=O)c2ccc3[nH]c(-c4ccc([N+](=O)[O-])o4)nc3c2)c1`, the lowest concentration to inhibit growth (MIC) was 25 µg/mL (≈ 59.3 µM).

Regarding `COc1ccc(C(=O)NNC(=O)c2ccc3[nH]c(-c4ccc([N+](=O)[O-])o4)nc3c2)cc1OC`, inhibition of growth (MIC) required 25 µg/mL (≈ 55.4 µM).

The molecule `COc1cc(C(=O)NNC(=O)c2ccc3[nH]c(-c4ccc([N+](=O)[O-])o4)nc3c2)cc(OC)c1OC` had an MIC of 25 µg/mL (≈ 51.9 µM).

In turn, `O=C(NNC(=O)c1ccc2[nH]c(-c3ccc([N+](=O)[O-])o3)nc2c1)c1cccc(Oc2ccccc2)c1` registered an MIC of 25 µg/mL (≈ 51.7 µM).

`COc1cccc(C(=O)NNC(=O)c2ccc3[nH]c(-c4ccc([N+](=O)[O-])s4)nc3c2)c1` yielded an MIC of 25 µg/mL (≈ 57.2 µM).

Consider `COc1cc(C(=O)NNC(=O)c2ccc3[nH]c(-c4ccc([N+](=O)[O-])s4)nc3c2)cc(OC)c1OC`, for which the MIC is greater than 25 µg/mL.

Take `O=C(NNC(=O)c1cc2ccccc2cc1O)c1ccc2[nH]c(-c3ccc([N+](=O)[O-])s3)nc2c1`: the MIC was greater than 25 µg/mL.

For the molecule `NNC(=O)c1ccncc1` [ISONIAZID], the MIC turned out to be 4 µg/mL (≈ 29.2 µM).

On to `CO[C@H]1/C=C/O[C@@]2(C)Oc3c(C)c(O)c4c(O)c(c(/C=N/N5CCN(C)CC5)c(O)c4c3C2=O)NC(=O)/C(C)=C\C=C\[C@H](C)[C@H](O)[C@@H](C)[C@@H](O)[C@@H](C)[C@H](OC(C)=O)[C@@H]1C` [RIFAMPIN], for which the lowest concentration to inhibit growth (MIC) was 2 µg/mL (≈ 2.43 µM).
